VIM-2 inh: blocks Pseudomonas aeruginosa VIM-2 metallo-beta-lactamase; AID 1527; inhibition, % at 5.6 µM; purified VIM-2, nitrocefin hydrolysis, epi-absorbance fluorescence; 290,000 compounds, 0.89% hits;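 active = inhibition above the mean of all tested compounds plus 3 SD, cutoff set per screening run, cut at about 7.5% in these data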;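 note: red hydrolysis product quenches plate fluorescence so inhibitors raise well fluorescence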
IMP-1 inh: blocks Pseudomonas aeruginosa IMP-1 metallo-beta-lactamase | purified IMP-1, nitrocefin hydrolysis, epi-absorbance fluorescence | inhibition, % at 5.6 µM | 290,000 compounds, 0.45% hits | AID 1556;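 active = inhibition above the mean plus 3 SD of all compounds in the same screening run, cut at about 4.5% in these data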
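system = purified recombinant IMP-1 beta-lactamase | amount = 0.2 nM IMP-1, as dispensed | medium = HEPES buffer pH 7.1 with ZnSO4 and Brij 35 | times = 25 °C, 15 min preincubation, 25 min reaction | detection = plate fluorescence quenching by hydrolysis product, ex 480/em 530 nm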
HTR2A ag: agonists of mouse serotonin 5-HT2A receptor (HTR2A); 360,000 compounds, 0.66% hits; AID 624169; activation, % at 7.6 µM; P35363; CHO-K1 mHTR2A beta-arrestin complementation, luminescence; percent of 30 µM serotonin response;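 active = activation above a run cutoff, the mean activation of all tested compounds plus 3 SD, cut at about 14% in these data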
Target sequence (P35363 whole entry, looked up): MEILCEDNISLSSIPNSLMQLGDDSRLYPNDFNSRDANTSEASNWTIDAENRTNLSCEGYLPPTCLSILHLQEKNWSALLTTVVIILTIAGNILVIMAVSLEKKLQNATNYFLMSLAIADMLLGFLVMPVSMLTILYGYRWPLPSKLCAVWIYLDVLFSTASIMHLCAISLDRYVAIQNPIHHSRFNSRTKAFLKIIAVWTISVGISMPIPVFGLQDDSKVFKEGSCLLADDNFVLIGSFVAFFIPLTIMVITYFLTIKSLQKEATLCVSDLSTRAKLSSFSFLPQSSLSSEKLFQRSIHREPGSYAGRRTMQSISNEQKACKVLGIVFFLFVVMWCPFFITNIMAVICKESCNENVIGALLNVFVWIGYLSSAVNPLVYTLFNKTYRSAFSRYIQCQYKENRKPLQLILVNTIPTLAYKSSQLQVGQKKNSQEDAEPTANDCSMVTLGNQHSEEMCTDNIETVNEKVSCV
dFosB activator: enhances mouse delta FosB homodimer DNA binding. purified delta FosB, TAMRA-CDK5 oligo fluorescence polarization; percent of positive-control signal above neutral wells. activation, % at 25 µM. 340,000 compounds, 0.99% hits;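 active = mean activation above about 17%, with every replicate also reaching it, limit read from the data, passing the limit was not always enough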
Each line names hits and unclear results; the compound was inactive in the other large screens. Compounds with a hit are over-represented: about 2.5% of the library has one in this group of screens.

COc1ccccc1C(c1nnnn1CCc1ccccc1)N1CCN(c2ccccc2)CC1 (stereo not drawn)	none
O=C(N/N=C/c1ccc(Cl)cc1)c1ccc2c(c1)OCO2	IMP-1 inh 16.6
Fc1ccc(-n2c(-c3ccc4c(c3)OCO4)n[nH]c2=S)cc1Cl	none
CC1CCC(N2CCNCC2)CC1 (stereo not drawn)	none
O=C(NCCCN1CCOCC1)c1c(O)c2cc(Br)cc(Br)c2[nH]c1=O	none
CC(C(=O)O)N1C(=O)/C(=C/C=C/c2ccco2)SC1=S (stereo not drawn)	IMP-1 inh 5.8
O=C(O)C1=C(C(=O)N2CCN(C(=O)c3ccco3)CC2)CCCC1	IMP-1 inh 12
COc1ccc(/C=C2\SC(=S)N(CCC(=O)NCCc3ccc(O)cc3)C2=O)cc1	dFosB activator 38
Clc1cc2c(nn1)Nc1ccccc1S2	none
CCCCCCCCCCOC(=O)Cn1c(COc2cccc(C)c2)[n+](C)c2ccccc21	dFosB activator inconclusive
CCc1ccc(NC(=O)Cc2ccc(OC)cc2)cc1	none (no result: HTR2A ag, dFosB activator)
Cc1cc(N2CCN(C(c3ccnc4ccccc34)c3nnnn3-c3c(C)cccc3C)CC2)c2ccccc2n1 (stereo not drawn)	none (no result: VIM-2 inh, IMP-1 inh, dFosB activator)
CCc1nnc(NC(=O)c2ccc(-c3cc(C(F)(F)F)ccc3Cl)o2)s1	none
O=C(CN1C(=O)/C(=C/c2cccc(Br)c2)SC1=S)NCCCN1CCOCC1	IMP-1 inh 4.8
O=C(Nc1cccc(S(=O)(=O)N2CCOCC2)c1)C1CCN(S(=O)(=O)c2ccccc2)CC1	none (no result: VIM-2 inh, IMP-1 inh)
Cc1n[nH]c(=S)n1-c1ccccc1	VIM-2 inh 10
O=C(CSCc1ccccc1)N=Nc1c(O)[nH]c2ccccc12	none
COCCN1C(=O)COc2ccccc2C1C(=O)NCc1ccccc1 (stereo not drawn)	none (no result: VIM-2 inh, IMP-1 inh, dFosB activator)
CCN1CCN(Cc2ccc(NC(=O)c3ccc(C)c(NC(=O)c4cccc(-c5cn[nH]c(=O)c5)c4)c3)cc2C(F)(F)F)CC1	IMP-1 inh 9.3, dFosB activator inconclusive
COC(=O)C(C)(C)c1cccnc1C#N	none (no result: VIM-2 inh, IMP-1 inh)
CC(=O)Nc1ccc(N2C(=O)CSC2c2ccccc2)cc1 (stereo not drawn)	IMP-1 inh 4.8
CN(C)CCNC(=O)c1sc2nc(-c3ccccc3)cc(C(F)(F)F)c2c1N	VIM-2 inh 12, dFosB activator 19
COc1ccccc1N1CCc2c(C)nc3c(OC)cccc3c21	VIM-2 inh 12
C#CCOCCOCCOCCNc1nc(N2CCN(C(=O)Cn3cc(CC(C)O)nn3)CC2)nc(N2CCN(C(=O)[C@H]([C@@H](C)CC)n3cc(CCCCN)nn3)CC2)n1 (stereo partly drawn)	none (no result: VIM-2 inh, IMP-1 inh)
Cc1cc(=O)[nH]c2c(N=Nc3ccc(O)cc3)c(N)nn12	IMP-1 inh 6.4
O=C(CSc1nnc(NC(=O)c2ccccc2F)s1)NC1CC1	none
COc1ccccc1NC(=O)COc1ccc(-c2nn(C)c(=O)c3ccccc23)cc1	none
CC(Oc1cc2oc(=O)c3c(c2cc1Cl)CCC3)C(=O)NCc1cccnc1 (stereo not drawn)	VIM-2 inh 10.7
O=C(Nc1ccc(NC(=O)c2cccs2)cc1)c1ccc2c(c1)OCCO2	dFosB activator 17
CCCCNC(=O)CSc1nnc(Cc2ccccc2)n1CC	IMP-1 inh 4.5
CN(C)CCNC(=O)c1cccc2nc3cccc(F)c3nc12	dFosB activator 33 (no result: VIM-2 inh, IMP-1 inh)
O=[N+]([O-])c1sccc1CS(=O)(=O)c1ccccc1	none
O=C(O)Cc1ccc(C(=O)c2ccc(Cl)cc2Cl)s1	none
CCN1CCN(Cc2ccc(NC(=O)c3ccc(C)c(NC(=O)c4c[nH]c5cc(C(F)(F)F)ccc5c4=O)c3)cc2C(F)(F)F)CC1	none (no result: VIM-2 inh, IMP-1 inh)
O=[N+]([O-])c1cc(C(F)(F)F)cc([N+](=O)[O-])c1NCCN1CCNCC1	none
CCOc1ccc(NC(=O)/C=C/c2ccccc2)c([N+](=O)[O-])c1	IMP-1 inh 4.8
CCc1c(C)c2ccc(OCC(=O)N(C)C)c(C)c2oc1=O	VIM-2 inh 9.8
COC(=O)[C@]1(Cc2ccccc2)N[C@H](CN(C)C(=O)Nc2ccc(Cl)cc2)[C@@H]2C(=O)N(C)C(=O)[C@@H]21	none (no result: VIM-2 inh, IMP-1 inh)
O=C(Nc1ccc(Br)cn1)c1cccc(C(=O)Nc2ccc(Br)cn2)c1	none
CCN1CCN(Cc2ccc(NC(=O)c3ccc(C)c(NC(=O)C4=NN(c5ccccc5)C(=O)C4)c3)cc2C(F)(F)F)CC1	dFosB activator 66 (no result: VIM-2 inh, IMP-1 inh)
Cc1ccc(S(=O)(=O)N2CCN(c3cccc(C)c3)CC2)cc1	none
COc1ccc(-c2cc(C(=O)Nc3cc(C)n(Cc4ccc(Cl)cc4)n3)no2)cc1OC	dFosB activator 32
CCn1c(N2CCN(S(=O)(=O)c3ccccc3C(F)(F)F)CC2)nc2ccccc21	IMP-1 inh 7.2
CC(=O)Oc1ccc(C(=O)Nc2cccc(-c3nnc(-c4ccco4)o3)c2)cc1	IMP-1 inh 42
CC(=O)C(C)Oc1ccc2c3c(c(=O)oc2c1C)CCCC3 (stereo not drawn)	VIM-2 inh 10
c1ccc(-n2nnnc2Oc2ccc(-n3ccnc3)cc2)cc1	VIM-2 inh 11
O[C@H]1C[C@H](c2ccccc2)N(Cc2cccs2)C[C@@H]1n1cc(-c2ccc(F)cc2)nn1	none (no result: VIM-2 inh, IMP-1 inh, dFosB activator)
CC(C)C[C@@H](CN)NC(=O)c1nc[nH]c1C(=O)N[C@@H](CC(C)C)C(=O)CNC[C@H](C)NC(=O)c1nc[nH]c1C(=O)N[C@@H](CC(=O)O)C(=O)O	none (no result: VIM-2 inh, IMP-1 inh)
CCCc1cc(=O)oc2c3c(c(Cl)cc12)OCN(CCCO)C3	IMP-1 inh 10 (no result: HTR2A ag, dFosB activator)
CCC(/C=C1\Oc2ccc(OC)cc2N1C)=C\c1sc2ccccc2[n+]1CCCS(=O)(=O)[O-]	dFosB activator 26 (no result: VIM-2 inh, IMP-1 inh)
N#CC1(C#N)CC(C=O)=C(N)C1(C#N)CC(=O)c1ccc(F)cc1 (stereo not drawn)	IMP-1 inh 7.5
COC(CN1C(=O)C(=O)/C(=C(/O)c2ccccc2)C1c1ccccn1)OC (stereo not drawn)	VIM-2 inh 9.6
O=C(O)C1=C(C(=O)Nc2ccc(F)c(Cl)c2)CCCC1	IMP-1 inh 10.3
CCCc1cc(=O)oc2cc(C)cc(OCC(=O)NC3CCN(Cc4ccccc4)CC3)c12	none
O=C(NO)c1cc(OCC(F)(F)F)ccc1OCC(F)(F)F	VIM-2 inh 11.6
COc1cc2nc(N(C)C)nc(N)c2cc1OC	none
CN1CCN(C(=O)C(N)Cc2ccccc2)CC1 (stereo not drawn)	none
CCC(=O)Oc1ccc(C2NC(=O)c3ccccc3O2)cc1OC (stereo not drawn)	none
Cn1c(=O)c2sccc2n2c(CCCC(=O)NCc3cccnc3)nnc12	VIM-2 inh 11
Cc1cc(C)n(-c2ccc(C(=O)OCC(=O)c3ccc(Br)s3)cc2)n1	IMP-1 inh 9.1
COc1ccc(-n2nc(C(=O)NCC(=O)NCc3ccc(F)cc3)c3ccccc3c2=O)cc1OC	dFosB activator 126
O=C1[C@@H](Oc2ccccc2)[C@@H](c2cnc3ccccc3c2)N1c1ccccc1	none (no result: VIM-2 inh, IMP-1 inh)
Cc1[nH]c(=O)[nH]c(=O)c1NC(=O)c1ccccc1[N+](=O)[O-]	none (no result: VIM-2 inh, IMP-1 inh, dFosB activator)
O=C(CNC(=O)c1ccccc1)N/N=C/c1cc(Br)ccc1O	none
Cc1ccc(-n2c(COc3c(C)cccc3C)nnc2SCC(=O)Nc2nccs2)cc1	dFosB activator 21
